Data set [1] in a line: Intrinsic clearance in CD-1 mouse liver microsomes in presence of NADPH up to 30 mins by UPLC-MS/MS analysis. It counts as ADME, microsome. Particulars: 0.5 h.
Data set [2] concerns Mycobacterium tuberculosis. The data set can be described thus: Antimycobacterial activity against Mycobacterium tuberculosis H37Rv ATCC 25618 after 5 days. In kind it is functional. Particulars: H37Rv ATCC 25618, 120 h. Put shortly: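 Growth measured in Middlebrook 7H9 with 10% OADC and 0.05% Tween 80 under aerobic conditions, covering H37Rv (ATCC 25618) and QcrB mutant strains. Growth read after 5 days at 37 °C. MIC90 is the concentration giving 90% growth inhibition, obtained by curve fitting (Levenberg–Marquardt). Mean ± SD of at least two independent experiments.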

Data set [3] concerns Vero. The data set can be described thus: Cytotoxicity against African green monkey Vero cells assessed as growth inhibition measured after 2 days by CellTiter-Glo assay. In kind it is cell-based. Particulars: Chlorocebus sabaeus, 48 h.
Data set [4] has as its system Mus musculus. The data set can be described thus: AUC in C57 Black mouse at 3 mg/kg, iv administered as bolus dose by UPLC-MS/MS analysis. It counts as ADME, organism-based. Particulars: in vivo.
Data set [5] deals with Cytochrome bc1 complex cytochrome b subunit (Mycobacterium tuberculosis (strain ATCC 25618 / H37Rv)) (UniProt P9WP37). Nature of the data set: Inhibition of QcrB in Mycobacterium tuberculosis H37Rv ATCC 25618 assessed as reduction in ATP level measured up to 0.1 uM after 24 hrs by BacTiter-Glo assay. Put shortly: (§1)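 H37Rv exposed to compounds for 24 h. Intrabacterial ATP measured by BacTiter-Glo as relative luminescence units, with growth followed by OD590. Representative of 2 independent experiments.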

The target is the same in data set [6]. The data set can be described thus: Inhibition of QcrB in Mycobacterium tuberculosis H37Rv ATCC 25618 assessed as reduction in ATP level measured after 24 hrs by BacTiter-Glo assay. The method, boiled down:
as §1

In data set [7] the test system is Mus musculus. Nature of the data set: Toxicity in C57BL/6 mouse infected with Mycobacterium tuberculosis H37Rv at 100 mg/kg, po for 4 consecutive days starting from day 5 post infection. In kind it is organism-based. Particulars: in vivo.
For data set [8], the system named is Mus musculus. The data set can be described thus: In vivo drug metabolism in C57 Black mouse assessed as oxidation of morpholine at 3 mg/kg, iv administered as bolus dose or 10 mg/kg, po via gavage by UPLC-MS/MS analysis. It counts as ADME, organism-based.
The subject of data set [9] is Mus musculus. The data set can be described thus: In vivo drug metabolism in C57 Black mouse assessed as de-ethylation at 3 mg/kg, iv administered as bolus dose or 10 mg/kg, po via gavage by UPLC-MS/MS analysis. It counts as ADME, organism-based.
For another data set, the target named is Cytochrome P450 2D6 (Homo sapiens, UniProt P10635). The data set can be described thus: Inhibition of CYP2D6 (unknown origin). It counts as ADME.
Another data set concerns the target T1, Cytochrome P450 1A2 (Homo sapiens, UniProt P05177).
T1 sequence (P05177 whole entry): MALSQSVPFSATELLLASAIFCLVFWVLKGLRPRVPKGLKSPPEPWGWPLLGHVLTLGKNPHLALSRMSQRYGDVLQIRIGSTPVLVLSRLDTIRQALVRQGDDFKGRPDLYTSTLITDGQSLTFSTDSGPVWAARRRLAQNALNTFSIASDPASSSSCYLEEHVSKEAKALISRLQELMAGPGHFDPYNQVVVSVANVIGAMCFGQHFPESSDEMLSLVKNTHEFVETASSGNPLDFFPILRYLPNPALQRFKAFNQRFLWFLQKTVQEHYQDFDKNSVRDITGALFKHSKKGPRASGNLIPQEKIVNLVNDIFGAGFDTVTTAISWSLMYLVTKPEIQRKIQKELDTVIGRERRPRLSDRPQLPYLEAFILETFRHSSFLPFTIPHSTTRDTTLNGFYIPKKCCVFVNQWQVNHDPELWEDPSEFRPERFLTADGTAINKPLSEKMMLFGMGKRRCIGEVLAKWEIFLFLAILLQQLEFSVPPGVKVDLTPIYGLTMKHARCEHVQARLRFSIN
The data set can be described thus: Inhibition of CYP1A2 (unknown origin). In kind it is ADME.

The next data set concerns the target Cytochrome P450 2C19 (Homo sapiens, UniProt P33261). The data set can be described thus: Inhibition of CYP2C19 (unknown origin). It counts as ADME.
The next data set concerns the target Cytochrome P450 2C9 (Homo sapiens, UniProt P11712). The data set can be described thus: Inhibition of CYP2C9 (unknown origin). In kind it is ADME.
The nature of data set [10]: Clearance in human liver microsomes. In kind it is ADME, microsome.
Data set [11] relates to Vero. The data set can be described thus: Cytotoxicity against African green monkey Vero cells. In kind it is cell-based. Particulars: chlorocebus sabaeus.
In data set [12] the test system is Mus musculus. The data set can be described thus: Toxicity in C57BL/6 mouse infected with Mycobacterium tuberculosis H37Rv at 30 mg/kg, po for 8 consecutive days starting from day 1 post infection. In kind it is organism-based. Particulars: in vivo.

Here are results for 26 molecules from ChEMBL document CHEMBL4190407, “Identification of Morpholino Thiophenes as Novel Mycobacterium tuberculosis Inhibitors, Targeting QcrB” (J Med Chem, 2018).

The structures appear in SMILES notation. Converted amounts (≈) assume the structure as drawn. The source made the active and inactive calls. The rule behind the calls is not given here.

Chain of Cytochrome bc1 complex cytochrome b subunit (Mycobacterium tuberculosis (strain ATCC 25618 / H37Rv)) (P9WP37 whole entry, one chain of several): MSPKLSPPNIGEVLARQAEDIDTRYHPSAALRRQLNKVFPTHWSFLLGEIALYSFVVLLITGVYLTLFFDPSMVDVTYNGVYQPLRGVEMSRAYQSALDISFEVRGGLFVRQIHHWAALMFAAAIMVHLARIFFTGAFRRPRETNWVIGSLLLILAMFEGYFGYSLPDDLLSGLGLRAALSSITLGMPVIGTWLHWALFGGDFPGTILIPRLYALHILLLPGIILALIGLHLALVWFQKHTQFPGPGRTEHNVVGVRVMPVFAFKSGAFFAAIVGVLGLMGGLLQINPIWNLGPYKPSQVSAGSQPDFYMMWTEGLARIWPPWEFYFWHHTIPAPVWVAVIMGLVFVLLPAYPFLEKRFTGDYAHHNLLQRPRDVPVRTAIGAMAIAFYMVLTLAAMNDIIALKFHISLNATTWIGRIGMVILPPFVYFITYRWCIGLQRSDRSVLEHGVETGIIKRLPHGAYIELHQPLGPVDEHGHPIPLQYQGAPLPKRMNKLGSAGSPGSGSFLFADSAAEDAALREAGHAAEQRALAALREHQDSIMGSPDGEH
Chain of Cytochrome P450 2C19 (P33261 whole entry): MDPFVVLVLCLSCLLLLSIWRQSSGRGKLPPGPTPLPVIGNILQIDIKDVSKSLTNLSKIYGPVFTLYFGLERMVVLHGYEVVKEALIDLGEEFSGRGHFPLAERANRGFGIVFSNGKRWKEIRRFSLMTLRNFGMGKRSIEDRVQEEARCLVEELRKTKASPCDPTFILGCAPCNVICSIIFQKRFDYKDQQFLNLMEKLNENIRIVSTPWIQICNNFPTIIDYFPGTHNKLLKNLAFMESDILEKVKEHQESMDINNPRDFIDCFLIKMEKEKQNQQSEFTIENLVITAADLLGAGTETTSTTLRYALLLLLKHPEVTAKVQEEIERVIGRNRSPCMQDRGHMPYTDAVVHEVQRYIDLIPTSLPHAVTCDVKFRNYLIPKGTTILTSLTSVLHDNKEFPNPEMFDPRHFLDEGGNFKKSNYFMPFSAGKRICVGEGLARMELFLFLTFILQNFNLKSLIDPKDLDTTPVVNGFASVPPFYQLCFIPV
Chain of Cytochrome P450 2D6 (P10635 whole entry): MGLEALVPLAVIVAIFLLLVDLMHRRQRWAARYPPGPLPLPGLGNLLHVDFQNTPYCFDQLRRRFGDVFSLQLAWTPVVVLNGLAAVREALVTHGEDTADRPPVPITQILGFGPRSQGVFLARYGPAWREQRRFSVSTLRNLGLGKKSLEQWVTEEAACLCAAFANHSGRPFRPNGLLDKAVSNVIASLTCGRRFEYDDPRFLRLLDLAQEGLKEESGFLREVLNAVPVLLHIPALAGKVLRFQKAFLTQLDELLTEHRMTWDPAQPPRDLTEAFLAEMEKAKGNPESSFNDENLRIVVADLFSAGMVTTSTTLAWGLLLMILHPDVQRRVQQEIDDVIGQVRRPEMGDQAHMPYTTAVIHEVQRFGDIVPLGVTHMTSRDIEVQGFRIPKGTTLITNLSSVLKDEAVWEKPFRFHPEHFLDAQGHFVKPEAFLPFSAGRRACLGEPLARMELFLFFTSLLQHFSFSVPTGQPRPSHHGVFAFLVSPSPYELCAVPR
Chain of Cytochrome P450 2C9 (P11712 whole entry): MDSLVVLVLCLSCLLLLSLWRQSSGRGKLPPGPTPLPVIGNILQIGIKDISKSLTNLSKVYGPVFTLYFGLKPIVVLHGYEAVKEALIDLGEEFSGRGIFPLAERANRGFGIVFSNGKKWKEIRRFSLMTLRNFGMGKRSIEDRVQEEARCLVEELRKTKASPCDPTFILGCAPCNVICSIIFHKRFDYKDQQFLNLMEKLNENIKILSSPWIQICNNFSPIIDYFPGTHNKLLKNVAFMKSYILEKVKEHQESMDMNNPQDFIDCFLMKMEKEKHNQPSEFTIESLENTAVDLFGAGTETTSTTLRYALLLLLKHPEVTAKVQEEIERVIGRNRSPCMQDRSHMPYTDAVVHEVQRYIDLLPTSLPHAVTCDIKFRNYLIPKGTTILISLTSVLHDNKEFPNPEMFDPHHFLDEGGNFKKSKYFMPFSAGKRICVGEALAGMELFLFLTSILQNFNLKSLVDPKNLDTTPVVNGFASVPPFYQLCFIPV

As to `CC1COCCN1c1cc(OCCc2ccccc2)c(C(N)=O)s1` (stereo not drawn), in data set [1], the intrinsic clearance was determined as 11 mL/min/g. Also, in data set [2], the MIC90 was more than 20 µM. The IC50 with Vero [3] turned out to be 77 µM.

Regarding `COC(=O)c1sc(N2CCOCC2)cc1OCCc1ccccc1`, the intrinsic clearance in [1] stood at 50 mL/min/g. Consider `CC1(COc2cc(N3CCOCC3)sc2C(N)=O)COC1`, for which the AUC with Mus musculus [4] amounted to 980000 ng·min/mL. For the molecule `NC(O)C1SC(N2CCOCC2)CC1OCC(F)(F)C1CCCCC1` (stereo not drawn), the intrinsic clearance in data set [1] turned out to be 19 mL/min/g. Besides, in data set [2], the MIC90 is more than 20 µM. Moreover, the IC50 with Vero [3] stood at 95 µM. For `NC(=O)c1sc(-n2nccn2)cc1OCCc1ccccc1`, the intrinsic clearance in [1] worked out at 30 mL/min/g. `CNC(=O)c1sc(N2CC3CC2CO3)cc1OCCc1ccccc1` (stereo not drawn): in [1], the intrinsic clearance came to 13 mL/min/g. Consider `CO[C@H]1/C=C/O[C@@]2(C)Oc3c(C)c(O)c4c(O)c(c(/C=N/N5CCN(C)CC5)c(O)c4c3C2=O)NC(=O)/C(C)=C\C=C\[C@H](C)[C@H](O)[C@@H](C)[C@@H](O)[C@@H](C)[C@H](OC(C)=O)[C@@H]1C`, for which the inhibition entry in data set [5] is “Active”. Regarding `NC(=O)c1sc(N2CCOCC2)cc1CCCc1ccc(F)cc1`, the intrinsic clearance in data set [1] came out at 13 mL/min/g. The molecule further showed an MIC90 in data set [2] of 0.9 µM (≈ 0.314 µg/mL). For the same molecule, in the data set with Vero [3], the IC50 is more than 100 µM. With `COCCN(C)c1cc(OCCc2ccccc2)c(C(N)=O)s1`, the intrinsic clearance in [1] was determined as 28 mL/min/g. The same molecule displayed an MIC90 in data set [2] of more than 20 µM. In addition, the IC50 in the data set with Vero [3] is more than 100 µM.

`COc1ccc(CCOc2cc(N3CCOCC3)sc2C(N)=O)cc1` gave an MIC90 in data set [2] of 0.6 to 0.63 µM (≈ 0.217 to 0.228 µg/mL). As for `CNC(=O)c1sc(N2CCOCC2)cc1OCCc1ccccc1`, the intrinsic clearance in [1] turned out to be 36 mL/min/g. Further, in [6], the inhibition entry was “Dose-dependent effect”. Take `NC(=O)c1sc(CN2CCOCC2)cc1OCCc1ccccc1`: the intrinsic clearance in [1] was 3 mL/min/g.

With `NC(=O)c1sc(N2CCOCC2)cc1OCCN1CCOCC1`, the intrinsic clearance in data set [1] amounted to 0.9 mL/min/g. Take `COc1ccccc1CCOc1cc(N2CCOCC2)sc1C(N)=O`: the intrinsic clearance in data set [1] was 26 mL/min/g. Still for that read-out and setting: for `NC(=O)c1sc(N2CCOCC2)cc1OCc1ccccc1` the value was 14 mL/min/g; for `NC(=O)c1sc(N2CCOCC2=O)cc1OCCc1ccccc1`, 7 mL/min/g. As for `NC(=O)c1sc(N2CCOCC2)cc1OCCc1cccc(F)c1`, in data set [1], the intrinsic clearance stood at 18 mL/min/g. For the same molecule, the inhibition result in data set [6] is “Dose-dependent effect”. As for `NC(=O)c1sc(N2CCOCC2)cc1OCCc1ccc(OC(F)(F)F)cc1`, the Activity entry in the data set on Mus musculus [7] was “Non-Toxic”. In addition, the inhibition entry in [6] was “Dose-dependent effect”. For the same molecule, the MIC90 in data set [2] was 0.2 to 0.24 µM (≈ 0.0833 to 0.0999 µg/mL). For the same molecule, the Drug metabolism result with Mus musculus [8] and in the data set on Mus musculus [9] was “Metabolite_Detected” each time. As for `CON(C)C(=O)c1sc(N2CCOCC2)cc1OCCc1ccccc1`, the half-maximal inhibitory concentration (IC50) in the data set with Vero [3] was 78 µM. Take `NC(=O)c1ccc(N2CCOCC2)cc1OCCc1ccccc1`: the intrinsic clearance in [1] is 12 mL/min/g. With `O=C(NO)c1sc(N2CCOCC2)cc1OCCc1ccccc1`, the intrinsic clearance in [1] came out at 6 mL/min/g. `NC(=O)c1sc(N2CCOCC2)cc1OCCc1ccccc1`: the INH at Cytochrome P450 2D6 was 5 µM; on Cytochrome P450 1A2, less than 5 µM; on Cytochrome P450 2C19, 5.9 µM; on Cytochrome P450 2C9 it was 5.1 µM. The inhibition result in data set [6] was “Dose-dependent effect”. The molecule further returned a CLH in [10] of 3.5 mL/min/g. Moreover, the MIC90 in [2] lay within 0.72 to 0.8 µM (≈ 0.239 to 0.266 µg/mL). Moreover, the Activity in the data set on Vero [11] is more than 100 µM. Also, the AUC in the data set with Mus musculus [4] worked out at 29000 ng·min/mL.

`COc1c(N2C[C@@H]3CCCN[C@@H]3C2)c(F)cc2c(=O)c(C(=O)O)cn(C3CC3)c12` [MOXIFLOXACIN]: in the data set with Mus musculus [12], the Activity entry is listed as “Non-Toxic”. For `CCc1nc2ccc(Cl)cn2c1C(=O)NCc1ccc(N2CCC(c3ccc(OC(F)(F)F)cc3)CC2)cc1`, the inhibition entry in data set [5] is “Active”.

Consider `CCOC(=O)NC(=O)c1sc(N2CCOCC2)cc1OCCc1ccccc1`, for which the intrinsic clearance in [1] amounted to 1 mL/min/g. The same measure, in the same setting: under `COc1cccc(CCOc2cc(N3CCOCC3)sc2C(N)=O)c1` stands 10 mL/min/g.
